Assay outcomes deposited in PubChem by The Scripps Research Institute Molecular Screening Center.
TDP2 absorb = TDP2 (human) inhibition, absorbance primary screen; O95551; recombinant TDP2, T5PNP hydrolysis, p-nitrophenol absorbance 415 nm; inhibition, % at 12.8 µM; 370,000 tested, 0.34% active;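 active means inhibition above the mean of all tested compounds plus 3 SD, set per campaign, cut at about 25% in these data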;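 further: 0% = DMSO with enzyme and 100% = buffer with substrate but no TDP2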
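System – recombinant human TDP2 · Amount – 120 nM TDP2 per well · Buffer or medium – Mg2+-containing Tris-HCl buffer, pH 7.5 · Reagent – T5PNP substrate, 5 mM · Dosing – 12.8 µM single point, 1% DMSO · Incubation – 2 h at 37 °C · Measured by – epi absorbance · Read-out basis – percent inhibition · Benchmarks – high control without enzyme, low control DMSO plus TDP2 · Repeats – singlicate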
MBD2 inh = blocks human MBD2 binding to methylated DNA; Q9UBB5; TR-FRET, MBD2 binding to methylated oligonucleotide; inhibition, % at 4.4 µM; 370,000 tested, 0.31% active; AID 686964; in the data active means inhibition above about 13%
Target sequence (Q9UBB5 whole entry, looked up): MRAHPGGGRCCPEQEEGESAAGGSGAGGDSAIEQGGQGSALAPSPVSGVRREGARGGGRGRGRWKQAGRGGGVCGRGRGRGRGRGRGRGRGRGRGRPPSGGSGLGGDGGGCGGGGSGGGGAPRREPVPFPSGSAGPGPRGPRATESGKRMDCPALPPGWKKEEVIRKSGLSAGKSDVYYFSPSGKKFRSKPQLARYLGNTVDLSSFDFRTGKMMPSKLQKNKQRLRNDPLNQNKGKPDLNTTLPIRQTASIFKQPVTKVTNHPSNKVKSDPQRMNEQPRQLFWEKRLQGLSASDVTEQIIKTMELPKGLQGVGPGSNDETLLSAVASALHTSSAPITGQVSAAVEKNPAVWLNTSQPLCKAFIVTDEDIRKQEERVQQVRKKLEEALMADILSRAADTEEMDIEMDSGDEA
LEDGF integ inh = blocks HIV-1 LEDGF/p75-dependent DNA integration | TR-FRET IN-LEDGF/p75 DNA integration, Eu/Cy5 | inhibition, % at 3.7 µM | 370,000 tested, 0.64% active;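 active means inhibition above the screen-wide mean plus 3 SD, cut at about 13% in these data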;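 further: signal is the Cy5 over europium emission ratio at 671 and 618 nm; 0% = plate median of compound wells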
UHRF1 binding = human UHRF1 methylated DNA binding inhibitors | inhibition, % at 4.4 µM | 370,000 tested, 0.75% active | Q96T88 | UHRF1 binding to methylated oligo, TR-FRET; in the data active means inhibition above about 21%;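 further: UHRF1 SRA domain binding a hemimethylated CpG hairpin DNA probe; 0% = median of test compound wells and 100% = reference inhibitor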
The depositor's hits bear a star. The list is not random: actives were taken first. Their share in the collection is about 1.6%.

SMILES	TDP2 absorb	MBD2 inh	LEDGF integ inh	UHRF1 binding
COC(=O)[C@]12C[C@H](CC(=O)NCC3CCCCC3)C(=O)N(Cc3ccc4c(c3)OCO4)C1=C[C@H](C(C)(C)C)O[C@@H]2C	2	6	-2	23*
O=C(Cn1nnc(-c2ccccc2)n1)Nc1cccc(S(=O)(=O)N2CCOCC2)c1	7	4	1	29*
COc1cc(/C=N/NC(=O)c2cc(C)oc2C)ccc1OCc1ccccc1	3	-2	84*	-2
Cc1ccc(-n2nc3ccc(N)cc3n2)cc1	21	-10	4	-6
CCN(C(=O)C(C)N1C(=O)/C(=C/c2ccco2)SC1=S)C1CCS(=O)(=O)C1 (configuration not stated)	1	-2	49*	31*
O=S(=O)(c1ccccc1)c1nc(-c2ccccc2Cl)oc1NCCN1CCOCC1	6	-2	3	1
CCOc1ccc(S(=O)(=O)n2c(C)nc3ccccc32)cc1	-19	-5	6	4
CC(NC(=O)c1ccc(F)cc1)C1CC2CCC1C2 (configuration not stated)	-1	6	-4	88*
CN(Cc1ccccc1)C(=S)NC(=O)c1ccc(-c2ccccc2)cc1	2	-1	2	1
O=C(NCc1ccccc1)[C@H]1CCCN1C(=O)[C@H]1CCCN1C(=O)c1ccc(OC(F)(F)F)cc1	8	-4	1	2
Cc1ccc(C(=O)OCC(=O)N2CCCCCC2)c(O)c1	6	2	-5	29*
Cc1ccc(CN2CCCCC(NC(=O)Nc3ccccc3F)C2=O)cc1 (configuration not stated)	4	-5	1	0
CCOC(=O)c1ccc(NC(=O)CSc2nnc(-c3cccc(C)c3)n2C)cc1	5	4	-3	0
S=C(NCc1ccco1)Nc1cc(-c2ccccc2)[nH]n1	18	6	10	29*
COC(=O)[C@]12C[C@H](CC(=O)N3CCN(C(=O)C4CC4)CC3)C(=O)N(Cc3ccccc3)C1=C[C@H](C(C)(C)C)O[C@@H]2C	2	2	-3	-1
C[C@@H]1CN([C@@H](C)CO)C(=O)c2cc(NC(=O)c3ccccc3)ccc2O[C@@H](C)CCCCO[C@@H]1CN(C)S(=O)(=O)c1ccc(F)cc1	-1	9	4	21*
Oc1ccc2ccccc2c1CN1CCOCC1	-3	4	-4	6
O=C(CSc1nnc(-c2cccs2)n1Cc1ccco1)Nc1ccc(OCc2ccccc2)cc1	-12	-2	3	1
Cc1ccc(NC(=O)/C(=C\c2cccnc2)NC(=O)c2ccccc2)cc1	5	7	-2	21*
O=C(CSc1nc2ccccc2n1Cc1ccccc1Cl)NN=C/C(Br)=C/c1ccccc1	-5	0	-3	-3
CC(C(=O)N1CCc2ccccc21)N(C)CC(=O)Nc1ccccc1Cl (configuration not stated)	-1	-2	1	33*
COC(=O)C1CN(CCO)CCS(=O)(=O)N1Cc1cn(Cc2cccc(Cl)c2)nn1 (configuration not stated)	-2	-3	1	1
Cc1ccc(-c2cc(C(=O)N3CCOCC3)c3ccccc3n2)cc1	9	-4	-2	27*
CC(CCc1ccccc1)NC(=S)NC(=O)c1ccco1 (configuration not stated)	-9	-6	2	0
COc1ccc(C2CC(=O)C(c3cccc(F)c3)=CN2Cc2ccccc2)cc1 (configuration not stated)	-10	3	3	1
SMILES	TDP2 absorb	MBD2 inh	LEDGF integ inh	UHRF1 binding
COC(=O)[C@]12CCCCC=C1N(Cc1ccc(OC)cc1)C(=O)[C@@H]2CC(=O)N1CCOCC1	-4	-3	2	-1
COC(=O)[C@H](N[C@H](/C=C/c1ccccc1)[C@@H](O)Cc1ccccc1)c1ccccc1	-2	-2	-1	1
COc1ccc(C(C)C)cc1S(=O)(=O)Nc1ccncc1	-5	0	4	2
COC(=O)c1cccc(COC(=O)c2cccnc2SC)c1	3	2	-3	34*
CCCCNC(=O)C1(C(=O)c2ccc(OC)cc2)CC(c2ccccn2)=NO1 (configuration not stated)	4	-6	0	1
CCN(CC)c1ccc(NC(=O)Nc2ccc(C(C)=O)cc2)cc1	9	-6	-1	-9
O=C(CSc1cccc[n+]1[O-])Nc1cc2c(cc1Cl)C(=O)c1ccccc1C2=O	0	3	-2	3
O=C(O)Cc1sc(N/N=C\c2ccccc2)nc1-c1ccccc1	10	2	25*	-5
Cc1ccc(S(=O)(=O)Cc2ccc(C(=O)O)o2)cc1	-5	5	8	22*
COc1ccc(NC(=O)CSc2nnc(-c3ccco3)n2N)cc1Cl	18	-1	-1	22*
Nc1cc2nsnc2cc1Br	92*	3	48*	4
CCCCCCCCNS(=O)(=O)CC1NCc2ccc(C)cc21 (configuration not stated)	-5	-7	4	-6
COc1cccc(-c2ccc3c(c2)O[C@@H](CN(C)C(=O)C2CCOCC2)[C@H](C)CN([C@H](C)CO)S3(=O)=O)c1	15	6	-4	22*
CC(=O)c1cccc(NC(=O)c2cc(C)no2)c1	1	0	-5	64*
O=C(Nc1ccncc1)Nc1cccc(Cl)c1	1	-3	1	1
COC(=O)[C@]12C[C@H](CC(=O)NCc3cccc4ccccc34)C(=O)N(Cc3ccco3)C1=C[C@H](C(C)C)O[C@@H]2C1CC1	-1	0	-2	-2
CCn1c(NC(=O)C(C)C)c(-c2ccccc2)c(=O)c2ccccc21	9	5	-6	47*
O=C(CCc1ccc(O)c(O)c1)N/N=C/c1ccc2c(c1)OCO2	12	9	33*	21*
COc1ccccc1Cc1c(C(C)(C)C)nc2ccc(C)cn12	6	2	-2	23*
Cc1nc2c(=O)[nH]c(=S)[nH]c2[nH]c1=O	8	48*	22*	85*
CC(=O)NC1CCCCN(Cc2ccc(Cl)cc2)C1=O (configuration not stated)	-18	-6	10	-2
Nc1c(C(=O)Nc2ccccc2F)sc2nc(-c3ccco3)ccc12	2	-2	7	2
O=C1CCCN1CC1CCN(Cc2nc(CC3CC3)no2)CC1	-10	0	0	1
O=C(c1cn2ccccc2n1)N1CCCC(Nc2ccc(F)c(F)c2)C1 (configuration not stated)	-7	1	-5	23*
COCCN1C(=O)C2=C(C1=O)C1N(C)c3ccccc3[C@@]13C[C@@H](CO)N(C(=O)CCC(=O)OC)C3=N2 (some centres not stated)	0	-2	-2	0
